Results published in ChEMBL document CHEMBL1811802, “Synthesis and significant cytostatic activity of 7-hetaryl-7-deazaadenosines” (J Med Chem, 2011).

Columns and labels:
CCRF-CEM = experiment: Cytotoxicity against human CCRF-CEM cells after 3 days by XTT assay; format: functional, cell-based; details: 72 h
In short: (§1)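 Suspension-grown cell lines, 3-day compound incubation; viability read by XTT metabolic assay; IC50 averaged from four independent experiments.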

DU-145 [1] = experiment: Metabolic stability in human DU145 cells assessed as sodium ((2R,3S,4R,5R)-5-(4-amino-7H-pyrrolo[2,3-d]pyrimidin-7-yl)-3,4-dihydroxytetrahydrofuran-2-yl)methyl hydrogenphosphate-NMP formation per million of cells at 10 uM after 24 hrs by LC/MS/MS analysis; format: ADME, cell-based; details: du-145, 24 h
In short: (§2)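 Du145 seeded at 60% confluence in MEM/10% FBS; next day exposed to 10 μM compound for 6 or 24 h. Cells trypsinized, extracted in 70% MeOH, dried, resuspended in 1 mM ammonium phosphate pH 8.5. Nucleoside, NMP and NTP quantified by ion-pairing (dimethylhexylamine) LC/MS/MS against untreated-cell-extract standard curves; pmol per million cells.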

DU-145 [2] = experiment: Metabolic stability in human DU145 cells assessed as sodium ((2R,3S,4R,5R)-5-(4-amino-7H-pyrrolo[2,3-d]pyrimidin-7-yl)-3,4-dihydroxytetrahydrofuran-2-yl)methyl hydrogenphosphate-NMP formation per million of cells at 10 uM after 6 hrs by LC/MS/MS analysis; format: ADME, cell-based; details: du-145, 6 h; in short: as §2
DU-145 [3] = experiment: Metabolic stability in human DU145 cells assessed as nucleoside formation per million of cells at 10 uM after 6 hrs by LC/MS/MS analysis; format: ADME, cell-based; details: du-145, 6 h; in short: as §2
HCT-116 [4] = experiment: Cytostatic activity against human HCT116 cells after 5 days by SRB assay; format: functional; details: HCT-116, 120 h
In short: (§3)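 Cells seeded per line density, overnight at 37 °C; day-zero plate TCA-fixed. 5-fold serial dilutions added, 5-day incubation; TCA fixation, 0.057% SRB in 1% acetic acid 30 min, dye dissolved in 10 mM Tris pH 10.5, A500. Growth relative to day-zero and untreated; GIC50 from sigmoidal dose–response fit; mean of two independent experiments.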

DU-145 [5] = experiment: Metabolic stability in human DU145 cells assessed as sodium ((2R,3S,4R,5R)-5-(4-amino-7H-pyrrolo[2,3-d]pyrimidin-7-yl)-3,4-dihydroxytetrahydrofuran-2-yl)methyl hydrogentriphosphate-NTP formation per million of cells at 10 uM after 6 hrs by LC/MS/MS analysis; format: ADME, cell-based; details: du-145, 6 h; in short: as §2
DU-145 [6] = experiment: Metabolic stability in human DU145 cells assessed as nucleoside formation per million of cells at 10 uM after 24 hrs by LC/MS/MS analysis; format: ADME, cell-based; details: du-145, 24 h; in short: as §2
DU-145 [7] = experiment: Metabolic stability in human DU145 cells assessed as sodium ((2R,3S,4R,5R)-5-(4-amino-7H-pyrrolo[2,3-d]pyrimidin-7-yl)-3,4-dihydroxytetrahydrofuran-2-yl)methyl hydrogentriphosphate-NTP formation per million of cells at 10 uM after 24 hrs by LC/MS/MS analysis; format: ADME, cell-based; details: du-145, 24 h; in short: as §2
HL-60 = experiment: Cytotoxicity against human HL60 cells after 3 days by XTT assay; format: functional, cell-based; details: HL-60, 72 h; in short: as §1
MT4 = experiment: Cytostatic activity against human MT4 cells after 5 days by SRB assay; format: functional; details: MT4, 120 h
Adenosine kinase = Adenosine kinase (Homo sapiens, UniProt P55263); experiment: Inhibition of human ADK using [3H]-adenosine by scintillation counting
Sequence of Adenosine kinase (P55263 whole entry): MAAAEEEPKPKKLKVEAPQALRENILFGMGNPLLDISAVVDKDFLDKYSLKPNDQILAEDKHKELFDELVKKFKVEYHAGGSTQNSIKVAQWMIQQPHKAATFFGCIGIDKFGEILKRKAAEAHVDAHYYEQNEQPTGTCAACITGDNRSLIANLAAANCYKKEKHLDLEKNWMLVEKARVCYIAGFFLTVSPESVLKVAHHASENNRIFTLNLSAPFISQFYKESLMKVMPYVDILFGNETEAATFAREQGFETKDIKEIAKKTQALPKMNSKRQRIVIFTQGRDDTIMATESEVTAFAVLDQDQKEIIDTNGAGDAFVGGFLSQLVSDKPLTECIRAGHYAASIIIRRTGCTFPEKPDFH

PC-3 [8] = experiment: Cytostatic activity against human PC3 cells after 5 days by SRB assay; format: functional; details: PC-3, 120 h; in short: as §3
BT-549 [9] = experiment: Cytostatic activity against human BT549 cells after 5 days by SRB assay; format: functional; details: BT-549, 120 h; in short: as §3
HCT-15 = experiment: Cytostatic activity against human HCT15 cells after 5 days by SRB assay; format: functional; details: HCT-15, 120 h; in short: as §3
NCI-H23 = experiment: Cytostatic activity against human NCI-H23 cells after 5 days by SRB assay; format: functional; details: NCI-H23, 120 h; in short: as §3
[10] = Cytotoxicity against human HeLaS3 cells after 3 days by XTT assay; format: functional, cell-based; details: HeLa S3, 72 h; in short: as §1
A549 = experiment: Cytostatic activity against human A549 cells after 5 days by SRB assay; format: functional; details: A549, 120 h; in short: as §3
DU-145 [11] = experiment: Cytostatic activity against human DU145 cells after 5 days by SRB assay; format: functional; details: DU-145, 120 h; in short: as §3
[12] = Cytostatic activity against human Hs578 cells after 5 days by SRB assay; format: functional; details: Hs578, 120 h; in short: as §3
HeLa = experiment: Cytotoxicity against human HeLa cells after 3 days by MTT assay; format: functional, cell-based; details: 72 h
C6 = experiment: Cytotoxicity against rat C6 cells after 3 days by MTT assay; format: functional, cell-based; details: C6, 72 h
PC-3 [13] = experiment: Cytotoxicity against human PC3 cells after 3 days by MTT assay; format: functional, cell-based; details: PC-3, 72 h
LNCaP = experiment: Cytotoxicity against human LNCAP cells after 3 days by MTT assay; format: functional, cell-based; details: 72 h
[14] = Cytotoxicity against human MES-SA cells after 3 days by MTT assay; format: functional, cell-based; details: 72 h
MDA-MB-231 = experiment: Cytotoxicity against human MDA-MB-231 cells after 3 days by MTT assay; format: functional, cell-based; details: MDA-MB-231, 72 h
BJ = experiment: Cytotoxicity against human BJ cells after 3 days by MTT assay; format: cell-based; details: 72 h
HCT-116 [15] = experiment: Cytotoxicity against human HCT116 cells after 3 days by MTT assay; format: functional, cell-based; details: HCT-116, 72 h
[16] = Cytotoxicity against mouse P388D1 cells after 3 days by MTT assay; format: functional, cell-based; details: P388D1, 72 h
MAT-Ly-Lu = experiment: Cytotoxicity against rat MAT-LyLu cells after 3 days by MTT assay; format: functional, cell-based; details: 72 h
[17] = Cytotoxicity against human NCI-H146 cells after 3 days by MTT assay; format: functional, cell-based; details: NCI-H146, 72 h
[18] = Cytotoxicity against human CEM-DNR-bulk cells after 3 days by MTT assay; format: functional, cell-based; details: 72 h
CT26 = experiment: Cytotoxicity against mouse CT26 cells after 3 days by MTT assay; format: functional, cell-based; details: CT26, 72 h
BV-173 = experiment: Cytotoxicity against human BV173 cells after 3 days by MTT assay; format: functional, cell-based; details: BV-173, 72 h
[19] = Cytotoxicity against human U87MG cells after 3 days by MTT assay; format: functional, cell-based, U-87MG ATCC; details: U-87 MG, 72 h
K562 [20] = experiment: Cytotoxicity against human paclitaxel resistant K562 cells after 3 days by MTT assay; format: functional, cell-based; details: K562, 72 h
K562 [21] = experiment: Cytotoxicity against human K562 cells after 3 days by MTT assay; format: functional, cell-based; details: K562, 72 h
BT-549 [22] = experiment: Cytotoxicity against human BT549 cells after 3 days by MTT assay; format: functional, cell-based; details: BT-549, 72 h
SK-MEL-2 = experiment: Cytotoxicity against human SK-MEL-2 cells after 3 days by MTT assay; format: functional, cell-based; details: SK-MEL-2, 72 h
EL4 = experiment: Cytotoxicity against mouse EL4 cells after 3 days by MTT assay; format: functional, cell-based; details: EL4, 72 h
SK-OV-3 = experiment: Cytotoxicity against human SKOV3 cells after 3 days by MTT assay; format: functional, cell-based; details: SK-OV-3, 72 h
HPAC = experiment: Cytotoxicity against human HPAC cells after 3 days by MTT assay; format: functional, cell-based; details: 72 h
HT-29 = experiment: Cytotoxicity against human HT-29 cells after 3 days by MTT assay; format: functional, cell-based; details: HT-29, 72 h
L1210 = experiment: Cytotoxicity against mouse L1210 cells after 3 days by MTT assay; format: functional, cell-based; details: L1210, 72 h
MCF7 = experiment: Cytotoxicity against human MCF7 cells after 3 days by MTT assay; format: functional, cell-based; details: MCF7, 72 h
SK-N-AS = experiment: Cytotoxicity against human SK-N-AS cells after 3 days by MTT assay; format: functional, cell-based; details: 72 h

**Q.** What does the source list for `Nc1ncnc2c1c(-c1ccccc1)cn2[C@@H]1O[C@H](CO)[C@@H](O)[C@H]1O`?
**A.** IC50 (CCRF-CEM): > 10000 nM; Stability (DU-145 [1]): 6.68 pmol; Stability (DU-145 [2]): 6.23 pmol; Stability (DU-145 [3]): 32.91 pmol; GI50 (HCT-116 [4]): > 20000 nM; Stability (DU-145 [5]): 0.13 pmol; Stability (DU-145 [6]): 68.8 pmol; Stability (DU-145 [7]): 0.27 pmol; IC50 (HL-60): > 10 µM; GI50 (MT4): > 20000 nM; IC50 (Adenosine kinase): > 5 µM; GI50 (PC-3 [8]): > 20000 nM; GI50 (BT-549 [9]): > 20000 nM; GI50 (HCT-15): > 20 µM; GI50 (NCI-H23): > 20000 nM; IC50 [10]: > 10000 nM; GI50 (A549): > 20000 nM; GI50 (DU-145 [11]): > 20000 nM; GI50 [12]: > 20000 nM

**Q.** For `Nc1ncnc2c1c(-c1ccoc1)cn2[C@@H]1O[C@H](CO)[C@@H](O)[C@H]1O`, which IC50 (CCRF-CEM) is on record?
**A.** 70 nM

**Q.** And the IC50 (HeLa)?
**A.** 350 nM

**Q.** What about the IC50 (C6) of the same compound?
**A.** > 10 µM

**Q.** What about the IC50 (PC-3 [13]) of the same compound?
**A.** > 10 µM

**Q.** And the GI50 (HCT-116 [4])?
**A.** 15 nM

**Q.** What about the IC50 (HL-60) of the same compound?
**A.** 9.06 µM

**Q.** And the GI50 (MT4)?
**A.** 170 nM

**Q.** What about the IC50 (Adenosine kinase) of the same compound?
**A.** > 5 µM

**Q.** What about the IC50 (LNCaP) of the same compound?
**A.** 112 nM

**Q.** What about the GI50 (PC-3 [8]) of the same compound?
**A.** 418 nM

**Q.** What about the IC50 [14] of the same compound?
**A.** 1330 nM

**Q.** And the GI50 (BT-549 [9])?
**A.** 28 nM

**Q.** What about the IC50 (MDA-MB-231) of the same compound?
**A.** 126 nM

**Q.** And the IC50 (BJ)?
**A.** > 10 µM

**Q.** And the IC50 (HCT-116 [15])?
**A.** 425 nM

**Q.** And the IC50 [16]?
**A.** 139 nM

**Q.** And the IC50 (MAT-Ly-Lu)?
**A.** 1860 nM

**Q.** And the IC50 [17]?
**A.** > 10 µM

**Q.** And the IC50 [18]?
**A.** 364 nM

**Q.** What about the IC50 (CT26) of the same compound?
**A.** 1670 nM

**Q.** What about the GI50 (NCI-H23) of the same compound?
**A.** 198 nM

**Q.** What about the IC50 (BV-173) of the same compound?
**A.** 68 nM

**Q.** What about the IC50 [19] of the same compound?
**A.** > 10 µM

**Q.** What about the IC50 (K562 [20]) of the same compound?
**A.** 147 nM

**Q.** And the IC50 (K562 [21])?
**A.** 200 nM

**Q.** What about the IC50 (BT-549 [22]) of the same compound?
**A.** 452 nM

**Q.** And the IC50 (SK-MEL-2)?
**A.** > 10 µM

**Q.** And the IC50 (EL4)?
**A.** > 10 µM

**Q.** And the IC50 (SK-OV-3)?
**A.** > 10 µM

**Q.** What about the IC50 [10] of the same compound?
**A.** 20 nM

**Q.** What about the IC50 (HPAC) of the same compound?
**A.** 133 nM

**Q.** What about the IC50 (HT-29) of the same compound?
**A.** 394 nM

**Q.** What about the IC50 (L1210) of the same compound?
**A.** 445 nM

**Q.** And the GI50 (A549)?
**A.** 34 nM

**Q.** What about the GI50 (DU-145 [11]) of the same compound?
**A.** 330 nM

**Q.** And the GI50 [12]?
**A.** 21 nM

**Q.** What about the IC50 (MCF7) of the same compound?
**A.** 9.74 µM

**Q.** And the IC50 (SK-N-AS)?
**A.** > 10 µM
